Seven compounds from ChEMBL document CHEMBL1123516, “Substituted 1,3,4-thiadiazoles with anticonvulsant activity. 1. Hydrazines” (J Med Chem, 1986) can be followed below.

In general, ED50 refers to the dose at which the effect has come halfway, by size or by number of responders. The TD50 is the dose at which the toxic effect under study appears in half of the subjects. A higher TD50 goes with harm only at a large dose.

The test system of data set [1] is Rattus norvegicus. In words: Inhibition of hind limb tonus was tested at time of peak effect by maximal electroshock test (MES) on intraperitoneal administration of compound in rats. The conditions noted are these: Hindlimb, ip. It counts as functional. A general note: The maximal electroshock test induces tonic seizures with an electrical stimulus.
In data set [2] the test system is Rattus norvegicus. Kind of data set: Inhibition of hind limb tonus was tested by maximal electroshock test (MES) in rat after 4 hr of peroral administration. In kind it is functional. The conditions noted are these: Hindlimb, po.
Data set [3] can be described thus: Protective index (rat) was from the ratio of plasma concentration at which side effects occur by plasma concentration at which anticonvulsant activity occur. In kind it is functional. Summed up:
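Rat plasma drug concentration at rotorod impairment was divided by the plasma concentration at MES anticonvulsant activity. Both were measured by HPLC-UV in plasma from dosed rats.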

Data set [4] concerns Mus musculus. In words: Inhibition of hind limb tonus was tested by maximal electroshock test (MES) in mouse after 1 hr of peroral administration of compound. The settings on record: Hindlimb, po. In kind it is functional. In a few lines: (§1)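 Male BKW mice (LACA origin), 18-22 g, dosed ip or po with compound dissolved or suspended in 2% Tween 80 in distilled water. Readout was block of hind limb tonic seizure. ED50 was derived by probit analysis using the computerized Bliss method.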

Data set [5] deals with Rattus norvegicus. In words: Inhibition of hind limb tonus was tested by maximal metrazole seizure test after 1 hr of peroral administration of compound. It counts as functional. The conditions noted are these: Hindlimb, po.
In data set [6] the test system is Rattus norvegicus. In words: Inhibition of hind limb tonus was tested by maximal metrazole seizure test after 4 hr of peroral administration. It counts as functional. The conditions noted are these: Hindlimb, po.
The subject of data set [7] is Mus musculus. In words: Inhibition of hind limb tonus was tested by maximal metrazole seizure (MMS) test in mouse after 1 hr of peroral administration. In kind it is functional. The conditions noted are these: Hindlimb, po. In a few lines: (§2)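 Male BKW mice, 18-22 g, dosed orally with compound in 2% Tween 80/water. Metrazol 120 mg/kg ip was given 1 h after dosing. ED50 for block of hind limb tonic seizure was derived by Bliss probit analysis.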

Data set [8] has as its system Mus musculus. Kind of data set: Inhibition of hind limb tonus was tested at time of peak effect by maximal electroshock test (MES) in mouse on intraperitoneal administration of compound. In kind it is functional. The conditions noted are these: Hindlimb, ip. In a few lines: as §1
The test system of data set [9] is Rattus norvegicus. In words: Inhibition of hind limb tonus was tested by maximal electroshock test (MES) in rat after 1 hr of peroral administration. It counts as functional. The settings on record: Hindlimb, po.
Data set [10] in a line: Effect of compound on mouse motor performance was tested by performing a rotarod test after 1 hr of peroral administration. The settings on record: in vivo, po. In kind it is ADME, organism-based. Summed up: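 Male BKW mice (LACA origin, 18-22 g) were pre-trained on a rotorod at 16 rpm with a 3 cm drum. Compound was given orally in 2% Tween 80 in water, and mice were tested 1 h later. TD50 was the dose at which 50% fell off, derived by probit analysis.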
(The rotarod test checks motor coordination on a turning rod.)

For data set [11], the system named is Mus musculus. In words: Inhibition of hind limb tonus was tested at time of peak effect by maximal metrazole seizure (MMS) test administered intraperitoneally in mouse. It counts as organism-based. The settings on record: Hindlimb, ip. Summed up: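 Male BKW mice (18-22 g) received compound intraperitoneally in 2% aqueous Tween 80 and were challenged with metrazol 120 mg/kg ip at the time of peak effect. ED50 for block of hind limb tonic seizure in 50% of mice was obtained by probit analysis.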

Data set [12] has as its system Rattus norvegicus. In words: Inhibition of hind limb tonus was tested at time of peak effect by maximal electroshock test (MES) in rat on intraperitoneal administration of compound. The settings on record: Hindlimb, ip. In kind it is functional. Summed up:
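Rats received compound intraperitoneally and were tested at the time of peak effect. ED50 was the dose blocking hind limb tonic seizure in 50% of animals, derived by probit analysis using the Bliss computerized method (Finney).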

A short description of data set [13]: Effect of compound on mouse motor performance was tested by rotarod test administered intraperitoneally. The conditions noted are these: in vivo, ip. In kind it is ADME, organism-based. Summed up:
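Male BKW mice (18-22 g) were pre-trained on a 16 rpm rotorod with a 3 cm drum. Drug was injected intraperitoneally as a solution or suspension in 2% aqueous Tween 80, and mice were tested at the time of peak effect. TD50 was the dose making 50% of trained animals fall off, calculated by probit analysis.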

Data set [14] deals with Rattus norvegicus. In words: Inhibition of hind limb tonus was tested by maximal metrazole seizure test after 1 hr of peroral administration in rats. It counts as functional. The settings on record: Hindlimb, po. Summed up:
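Rats were dosed orally, then given metrazol (leptazol) 80 mg/kg iv 1 h later, following the Desmedt method. The endpoint was hind limb tonic seizure, with ED50 by probit analysis.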

Data set [15] deals with Rattus norvegicus. Kind of data set: Inhibition of hind limb tonus was tested by maximal metrazole seizure test after 4 hr of peroral administration in rats. The conditions noted are these: Hindlimb, po. It counts as functional. Summed up:
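Rats received the anticonvulsant orally, then metrazol (leptazol) 80 mg/kg iv, following Desmedt et al. The endpoint was block of the hind limb tonic seizure. ED50 was the dose protecting 50% of animals, by probit analysis (Bliss computerized method), with limits.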

Data set [16] concerns Rattus norvegicus. Kind of data set: Inhibition of hind limb tonus was tested by maximal electroshock test (MES) in rat 1 hr after peroral dosing. It counts as functional. The settings on record: Hindlimb, po.
Data set [17] concerns Mus musculus. Kind of data set: Inhibition of hind limb tonus was tested by performing a maximal metrazole seizure (MMS) test in mouse after 1 hr of peroral administration of compound. The conditions noted are these: Hindlimb, po.
The nature of data set [18]: Neurotoxicity by a rotarod test in mouse after 1 hr of administration. The conditions noted are these: in vivo. It counts as toxicity, organism-based. Summed up:
(§3)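 Male BKW mice, 18-22 g, were pre-trained on a rotorod turning at 16 rpm (3 cm drum). They were dosed ip or po in 2% Tween 80/water and tested at timed intervals. TD50, the dose at which 50% fell off the rod, was derived by probit analysis.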

In data set [19] the test system is Mus musculus. In words: Anticonvulsant activity tested by maximal metrazole seizure (MMS) test in mouse after 1 hr of administration. It counts as functional. In a few lines: as §2
Data set [20] deals with Rattus norvegicus. Kind of data set: Maximum percent fall in mean arterial blood pressure was evaluated by injecting 100 mg/kg perorally in DOCA hypertensive rats. It counts as functional. The conditions noted are these: route oral.
Data set [21] deals with Mus musculus. Kind of data set: Anticonvulsant activity tested by maximal electroshock test (MES) in mouse after 1 hr of administration. It counts as functional. Summed up: as §1
Data set [22] in a line: Effect of compound on mouse motor performance was studied by performing a rotarod test in mouse dosing intraperitoneally at time of peak effect. In kind it is ADME, organism-based. The conditions noted are these: in vivo, ip. In a few lines:
as §3

The species entered for data set [23] is Rattus norvegicus. In words: Plasma concentration in rat rotarod test. In kind it is functional, organism-based. Summed up: (§4)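 Groups of six rats received compound suspended in 2% Tween 80/water (0.5 mL/100 g) ip or po. Blood was drawn by cardiac puncture into heparin at various times. Plasma was extracted and assayed by HPLC-UV on an ODS column with 1% acetic acid/methanol/0.1% aqueous ammonium acetate (45:55).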

The nature of data set [24]: Effect of compound on mouse motor performance was tested by rotarod test after 1 hr of peroral administration. It counts as ADME, organism-based. The settings on record: in vivo, po. Summed up: as §3
Data set [25] is filed under the species Rattus norvegicus. Kind of data set: Plasma concentration was determined in rat maximal electroshock test. In kind it is functional, organism-based. In a few lines: as §4
A short description of data set [26]: Neurotoxicity by performing a rotarod in mouse after 1 hr of administration. In kind it is toxicity, organism-based. The conditions noted are these: in vivo. In a few lines:
as §3

Data set [27] can be described thus: Neurotoxicity by performing a rotarod test in mouse after 1 hr of administration. In kind it is toxicity, organism-based. The conditions noted are these: in vivo. Summed up:
as §3

Data set [28] relates to Mus musculus. Kind of data set: Anticonvulsant activity was assessed by performing maximal electroshock test (MES) 1 hr after dosing, in mouse. It counts as functional. Summed up: as §1

With `NC(=O)N1c2ccccc2C=Cc2ccccc21` [CARBAMAZEPINE], the ED50 in the data set with Rattus norvegicus [1] is 2 mg/kg; in the data set with Rattus norvegicus [2], 7 mg/kg; in the data set on Mus musculus [4] it was 20 mg/kg; with Rattus norvegicus [5] it was 3 mg/kg; in the data set on Rattus norvegicus [6], 5 mg/kg; in the data set with Mus musculus [7], 11 mg/kg. Further, the values for the ED50 in the data set with Mus musculus [8] and in the data set with Rattus norvegicus [9] were 6 mg/kg and 4 mg/kg, respectively. The PI in data set [3] came out at 2.51.
For `CCC1(c2ccccc2)C(=O)NC(=O)NC1=O` [PHENOBARBITAL], the ED50 in the data set with Rattus norvegicus [2] was found to be 3 mg/kg; with Mus musculus [11] it was 6 mg/kg; in the data set on Mus musculus [4], 12 mg/kg; in the data set on Rattus norvegicus [5] it was 4 mg/kg; in the data set on Rattus norvegicus [6], 5 mg/kg; in the data set on Mus musculus [7] it was 4 mg/kg. Further, the ED50 in the data set on Rattus norvegicus [12] is 3 mg/kg; in the data set with Mus musculus [8] it was 18 mg/kg; with Rattus norvegicus [9], 9 mg/kg. Besides, the TD50 at 1 h in data set [10] is 68 mg/kg. Further, the PI in data set [3] turned out to be 2.42. Moreover, in [13], the TD50 was determined as 86 mg/kg.
Turning to `O=C1NC(=O)C(c2ccccc2)(c2ccccc2)N1` [PHENYTOIN], the ED50 with Rattus norvegicus [14] was found to be 12 mg/kg; in the data set on Rattus norvegicus [1], 14 mg/kg; in the data set with Rattus norvegicus [2], 26 mg/kg; in the data set on Rattus norvegicus [15], 20 mg/kg; with Mus musculus [11], 12 mg/kg; in the data set with Rattus norvegicus [16], 14 mg/kg. For the same compound, the ED50 with Mus musculus [4], in the data set on Mus musculus [17] and with Mus musculus [8] was 8 mg/kg in each case. In addition, the PI in data set [3] was 5.17.
Regarding `CCCCCCOc1ccccc1-c1nnc(NN)s1.Cl`, the TD50 at 1 h in [18] is > 150 mg/kg. The ED50 in the data set with Mus musculus [19] amounted to 33 mg/kg; in the data set with Mus musculus [21], 20 mg/kg. For the same compound, in the data set on Rattus norvegicus [20], the “Decrease in blood pressure” value stood at 10%.
For `CN(N)c1nnc(-c2ccccc2-c2ccccc2)s1`, the 50% effective dose (ED50) in the data set on Rattus norvegicus [1] amounted to 6 mg/kg; in the data set with Rattus norvegicus [2] it was 11 mg/kg; in the data set with Mus musculus [4] it was 18 mg/kg; with Rattus norvegicus [5], 13 mg/kg; in the data set on Rattus norvegicus [6] it was 13 mg/kg; in the data set with Mus musculus [7], 27 mg/kg. Moreover, the ED50 in the data set with Mus musculus [8] came to 17 mg/kg; in the data set with Rattus norvegicus [9], 16 mg/kg. This compound also returned a TD50 in [22] of 93 mg/kg. The values for the Concentration in the data set listed under Rattus norvegicus [23] and in the data set filed under Rattus norvegicus [25] were 57 µg/mL and 11.1 µg/mL, respectively. In addition, the PI in [3] stood at 5.14. The TD50 at 1 h in [24] was > 1000 mg/kg.
`COCN(N)c1nnc(-c2ccccc2Cl)s1`: the results for the 50% effective dose (ED50) with Mus musculus [19] and in the data set with Mus musculus [21] were 60 mg/kg and 50 mg/kg, respectively. In data set [26], this compound had a TD50 at 1 h of 80 mg/kg.
`CN(C)N(C)c1nnc(-c2ccccc2-c2ccccc2)s1.Cl`: the ED50 with Mus musculus [19] is 73 mg/kg; in the data set with Mus musculus [28], 63 mg/kg. Moreover, in data set [27], the TD50 at 1 h was > 800 mg/kg.
